IDH1 mut inh: blocks human IDH1 R132H reductase activity; O75874; diaphorase/resazurin fluorescence, 60 min; inhibition, % at 10 µM; actives 0.18% (n = 70,000); AID 624101; in the data active = inhibition above about 34%; inconclusive = no clear call, values can overlap the other calls; inactive = below about 11%
Target sequence (O75874 whole entry R132H): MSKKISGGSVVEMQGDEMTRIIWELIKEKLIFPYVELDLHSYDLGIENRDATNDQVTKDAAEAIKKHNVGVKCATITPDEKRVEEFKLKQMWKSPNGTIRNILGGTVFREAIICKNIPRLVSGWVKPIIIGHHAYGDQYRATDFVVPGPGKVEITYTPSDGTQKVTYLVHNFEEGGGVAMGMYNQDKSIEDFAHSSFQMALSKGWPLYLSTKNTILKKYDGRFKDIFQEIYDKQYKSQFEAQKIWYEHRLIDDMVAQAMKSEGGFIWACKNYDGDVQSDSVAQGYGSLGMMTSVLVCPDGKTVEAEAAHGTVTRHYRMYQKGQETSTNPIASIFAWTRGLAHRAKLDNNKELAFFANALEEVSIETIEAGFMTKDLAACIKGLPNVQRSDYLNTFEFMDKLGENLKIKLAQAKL
KDM4C inh: blocks human GASC-1 (KDM4C) demethylase activity; Q9H3R0; GST-KDM4C 2-372, H3K9me3 peptide, LANCE TR-FRET; inhibition, % at 12.5 µM; actives 0.15% (n = 96,000); AID 720574;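 active = mean replicate inhibition above about 25%, with at least 55% of replicates also reaching it, limit read from the data, passing the limit was not always enough; inconclusive = only one of those two conditions met; inactive = neither condition met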
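Assay system: GST-GASC-1 enzyme fragment 2-372 | Amount: 10 nM enzyme | Medium: HEPES buffer, pH 7.5, plus ascorbate | Reagent: H3K9me3 peptide substrate, Fe(II), 2-oxoglutarate | Doses: Single-point compound screen | Incubation: 30 min demethylation and 1 h detection at room temperature | Measured by: LANCE TR-FRET, excitation 340 nm, emissions 618 and 671 nm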
T cruzi growth-1: T. cruzi proliferation inhibition. actives 5.9% (n = 77,000). T. cruzi beta-gal in NIH3T3, GalScreen luminescence, 90 h. inhibition, % at 8.34 µM;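 active = mean inhibition above about 93%, with at least 55% of replicates each passing it, limit read from the data, passing the limit was not always enough; inconclusive = only one of those two conditions holds; inactive = neither condition holds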
T cruzi growth-2: blocks T. cruzi growth in NIH3T3 host cells; T. cruzi beta-gal in NIH3T3, GalScreen luminescence, 90 h; inhibition, % at 8.35 µM; actives 72% (n = 5,600); shares compounds with T cruzi growth-1;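 active = mean replicate inhibition above about 95% and at least 55% of replicates individually reaching it, limit read from the data; inconclusive = only one of the two criteria is met; inactive = neither criterion is met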
T cruzi growth-3: Trypanosoma cruzi proliferation inhibition; actives 21% (n = 5,600); shares compounds with T cruzi growth-1; inhibition, % at 2.09 µM; T. cruzi beta-gal in NIH3T3, GalScreen luminescence, 90 h;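 active = mean inhibition above about 95%, with at least 55% of replicates also reaching it, limit read from the data; inconclusive = meets just one of the two conditions; inactive = meets neither condition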
NIH3T3 tox: cytotoxicity in mouse NIH/3T3 fibroblasts; shares compounds with T cruzi growth-1; NIH/3T3 viability, CellTiter-Glo ATP luminescence, 90 h; cytotoxicity (signal decrease), % at 8.35 µM; actives 14% (n = 5,600); AID 651742;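 active = mean signal decrease across replicates above about 35% based on untreated-well scatter, with enough replicates individually passing, limit read from the data; inconclusive = no rule stated though some were filed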
NIH3T3 tox 2: kills mouse NIH/3T3 fibroblasts. shares compounds with T cruzi growth-1. NIH/3T3 viability, CellTiter-Glo ATP luminescence, 90 h. inhibition, % at 24.9 µM. actives 56% (n = 5,600). AID 651744;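 active = mean loss of cell viability signal at or above a set limit, and enough replicates individually reaching it; inconclusive = meets only the mean limit or only the replicate share; inactive = meets neither condition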
Numbers stand for hits; . = inactive; ? = inconclusive; / = not tested or not shown. The sample as a whole holds a higher share of hits than the screen did.

SMILES	IDH1 mut inh	KDM4C inh	T cruzi growth-1	T cruzi growth-2	T cruzi growth-3	NIH3T3 tox	NIH3T3 tox 2
CC(C)NC(=O)N(C)C[C@H]1OCCCC[C@@H](C)Oc2ccc(NC(=O)C3CCCCC3)cc2C(=O)N([C@@H](C)CO)C[C@H]1C	.	.	.	/	/	/	/
COc1ccc(S(=O)(=O)Nc2cccc3c2O[C@@H](CN(C)Cc2ccc(C(=O)Nc4ccccc4N)cc2)[C@@H](C)CN([C@@H](C)CO)C3=O)cc1	/	.	?	.	.	.	37
CC(=O)N1[C@H](C(=O)NCc2ccc(F)cc2)[C@@H](CO)[C@@H]2Cn3c(cccc3=O)[C@@H]21	/	.	.	/	/	/	/
C[C@H]1CCCCO[C@@H](CN(C)Cc2ccc(C(F)(F)F)cc2)[C@@H](C)CN([C@@H](C)CO)C(=O)c2cc(NC(=O)Nc3ccc4c(c3)OCO4)ccc2O1	.	.	.	/	/	/	/
COc1cccc(CN2CCCCN3[C@@H](CO)[C@H](c4ccc(C#Cc5cccnc5)cc4)[C@@H]3C2)c1	/	.	117	109	.	.	103
COc1ccccc1C#Cc1ccc([C@@H]2[C@@H](CO)N3CCCCN(CCC(F)(F)F)C[C@H]23)cc1	/	.	105.4	.	110.0	98.1	103.7
O=C(c1cccc(F)c1)N1CCCCN2[C@H](CO)[C@H](c3ccc(-c4ccccc4)cc3)[C@@H]2C1	/	.	101.6	113.3	.	.	.
C[C@@H]1CCCCO[C@H](CN(C)Cc2ccc3c(c2)OCO3)[C@H](C)CN([C@@H](C)CO)C(=O)c2cc(NC(=O)Nc3ccc(C(F)(F)F)cc3)ccc2O1	.	.	121.8	95.9	115.7	122.1	103.5
CCCC#Cc1ccc2c(c1)O[C@H](CN(C)C(=O)C1CCC1)[C@H](C)CN([C@@H](C)CO)S2(=O)=O	.	.	98	107	.	.	45
C[C@@H]1CN([C@H](C)CO)C(=O)c2cc(/C=C/c3ccccc3)cnc2O[C@@H]1CN(C)S(=O)(=O)c1ccc(F)cc1	.	.	80	105	.	.	51
CCS(=O)(=O)Nc1ccc2c(c1)C(=O)N(C)C[C@H](OC)[C@H](C)CN(Cc1ccccn1)[C@H](C)CO2	.	.	99	.	.	.	.
COc1ccc(S(=O)(=O)Nc2ccc3c(c2)C(=O)N([C@H](C)CO)C[C@H](C)[C@H](CN(C)Cc2ccc(-c4ccccc4)cc2)O3)cc1	.	.	.	/	/	/	/
O=C(Nc1ccc(Cl)cc1)N[C@H]1CC[C@@H](CCNC(=O)c2ccccc2F)O[C@@H]1CO	.	.	142	.	.	.	.
COc1ccccc1-c1ccc2c(c1)O[C@H](CN(C)C)[C@@H](C)CN([C@H](C)CO)S2(=O)=O	.	.	.	/	/	/	/
O=C(C[C@@H]1C[C@@H]2c3cc(NC(=O)c4cccnc4)ccc3O[C@@H]2[C@H](CO)O1)NCc1ccccc1	.	.	.	/	/	/	/
C[C@@H]1CN([C@@H](C)CO)C(=O)c2cc(NS(=O)(=O)c3ccc(Cl)cc3)ccc2O[C@H]1CN(C)Cc1ccccc1	/	.	.	/	/	/	/
C[C@@H]1CN([C@H](C)CO)C(=O)c2cc(C#CC3CCCCC3)cnc2O[C@H]1CN(C)S(=O)(=O)c1ccc(F)cc1	.	.	.	/	/	/	/
C[C@@H]1CN([C@@H](C)CO)S(=O)(=O)c2ccc(-c3cccc(F)c3)cc2O[C@H]1CN(C)CC1CC1	.	.	.	/	/	/	/
COc1ccc2c3c([nH]c2c1)[C@H](CO)N(S(C)(=O)=O)CC31CCN(C(=O)CN(C)C)CC1	/	.	/	/	/	/	/
CCC(=O)N1[C@@H](CO)[C@@H](c2ccccc2)C12CN(Cc1ccccc1Cl)C2	/	.	/	/	/	/	/
O=C(c1cccc(F)c1)N1CCCCN2[C@@H](CO)[C@@H](c3ccc(-c4ccccc4)cc3)[C@@H]2C1	/	.	.	/	/	/	/

High-throughput results: PubChem, Broad Institute
